# Assay results collected from several papers.
# Protocols differ between the studies behind these lines.
# Target: cGMP-dependent protein kinase 2 (PRKG2, Homo sapiens, UniProt Q13237)
# One construct used (Q13237 1-762): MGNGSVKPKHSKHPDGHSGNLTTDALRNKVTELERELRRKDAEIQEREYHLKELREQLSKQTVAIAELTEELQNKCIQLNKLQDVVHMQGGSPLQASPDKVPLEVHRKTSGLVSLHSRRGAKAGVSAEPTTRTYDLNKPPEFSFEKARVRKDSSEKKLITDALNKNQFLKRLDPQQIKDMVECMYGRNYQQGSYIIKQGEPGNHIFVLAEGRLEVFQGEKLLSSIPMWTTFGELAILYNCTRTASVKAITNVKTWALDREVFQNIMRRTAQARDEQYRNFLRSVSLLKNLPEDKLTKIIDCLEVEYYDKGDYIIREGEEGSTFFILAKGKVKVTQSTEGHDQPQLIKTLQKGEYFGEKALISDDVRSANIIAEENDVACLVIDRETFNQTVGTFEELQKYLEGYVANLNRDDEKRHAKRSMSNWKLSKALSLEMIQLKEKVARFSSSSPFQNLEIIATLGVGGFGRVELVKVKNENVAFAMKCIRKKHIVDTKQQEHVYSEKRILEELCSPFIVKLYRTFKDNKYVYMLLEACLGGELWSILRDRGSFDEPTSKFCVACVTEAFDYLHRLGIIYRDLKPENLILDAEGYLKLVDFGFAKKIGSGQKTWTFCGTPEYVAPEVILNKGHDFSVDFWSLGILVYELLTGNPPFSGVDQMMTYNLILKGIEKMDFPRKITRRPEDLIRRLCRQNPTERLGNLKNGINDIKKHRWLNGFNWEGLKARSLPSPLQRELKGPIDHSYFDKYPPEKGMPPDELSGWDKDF
Structure (SMILES),effect on,technique,tested at,remaining binding [%]
CN(C)c1nccc(-c2cnc3ncccn23)n1,binding,,1 µM,69
CCN1CCN(Cc2ccc(C(=O)Nc3ccc(C)c(Oc4ccc5c(c4)CC(=O)N5)c3)cc2C(F)(F)F)CC1,binding,competition with immobilised ligand,1 µM,100
Nc1ncc2c(n1)-c1c([nH]c3ccc(C#CC4CC4)cc13)CCCC2,binding,competition with immobilised ligand,1 µM,80
CN(C)c1ncc(F)c(-c2cnn3ncccc23)n1,binding,,1 µM,100
O=C1NC(c2ccccn2)Sc2ccccc21 (stereo not shown),cell-free assay,competition with immobilised ligand,1 µM,90
COc1cnc(Nc2cccc(S(N)(=O)=O)c2)nc1N1CCN(c2ccccc2)CC1,binding,competition with immobilised ligand,1 µM,92
O=C(O)c1cc(-c2ccc(C3CCNCC3)cc2)c2ccc(-c3ccc(C(F)(F)F)cc3)cc2c1,cell-free assay,competition with immobilised ligand,1 µM,79
O=C(NCC1CCOCC1)c1n[nH]cc1NC(=O)c1c(F)cccc1F,binding,competition with immobilised ligand,1 µM,88
C[C@H](c1ccc(F)cc1)N(Cc1cccc(C(=O)O)c1)C(=O)c1cnc2ccccc2c1,cell-free assay,competition with immobilised ligand,1 µM,100
CN(C)c1nccc(-c2cnn3ncccc23)n1,binding,,1 µM,100
CN(C)C(=O)Cn1cc(-c2nc(C3(c4ccc(-c5cnc(N)nc5)cc4)CC3)no2)cn1,cell-free assay,competition with immobilised ligand,1 µM,100
O=C(NCCCN1CCOCC1)c1ccc(Nc2ncc(Cl)c(-c3ccc(Cl)s3)n2)cc1,binding,competition with immobilised ligand,1 µM,54
c1cnn2ncc(-c3ccnc(N4CCC45COC5)n3)c2c1,binding,,1 µM,82
O=C(NCCCN1CCOCC1)c1ccc(Nc2nccc(-c3cc4ccccc4s3)n2)cc1,binding,competition with immobilised ligand,1 µM,43
CO[C@@H](C)c1c(Nc2ccc([C@H](N(C)C(=O)C3CCS(=O)(=O)CC3)C(F)(F)F)cc2)cnc2cc(Cl)nn12,cell-free assay,competition with immobilised ligand,1 µM,100
COc1ccnn2ncc(-c3ccnc(N(C)C)n3)c12,binding,,1 µM,100
Cn1nc(C(=O)NCc2ccc(C(=O)O)cc2)cc1-c1ccc2[nH]ccc2c1,cell-free assay,competition with immobilised ligand,0.1 µM,78
N[C@@H]1CCN(c2nccc(-c3cnn4ncccc34)n2)C1,binding,,1 µM,100
CCC(=O)N[C@H]1CC[C@@H](C(=O)N(C)c2ccc(-c3nc4ccccc4o3)cc2)C1,cell-free assay,competition with immobilised ligand,1 µM,100
O=C(c1ccc(Nc2ncc(Cl)c(-c3ccc(Cl)s3)n2)cc1)N1CCC(N2CCCC2)CC1,binding,competition with immobilised ligand,1 µM,42
C=CC(=O)N1CCC(C(=O)NCC(=O)N2CCN(c3nc(-c4cnc(N)nc4C(F)F)nc(N4CCOCC4)n3)CC2)CC1,binding,competition with immobilised ligand,1 µM,69
c1cncc(-c2cccc(Nc3nccc(NC4CCCCC4)n3)c2)c1,binding,competition with immobilised ligand,10 µM,74
